From PubChem
Avidin bead fluor: compound fluoresces at 488/530 nm on avidin beads | compound fluorescence 488/530 nm, flow cytometry; active compounds read high | fluorescence (KMESF) at 10 µM | actives 0.38% (n = 220,000) | AID 1775; in the data active = fluorescence above about 47
ABCB1 block: blocks JC-1 efflux by human ABCB1 transporter. actives 0.067% (n = 190,000). CCRF-Adr cells, flow cytometry. inhibition, % at 6.6 µM. P08183; in the data active = inhibition above about 40%;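 note: 0% = vehicle and 100% = reference inhibitor; higher value means more JC-1 retained so stronger ABCB1 efflux block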
PKD1 inh: inhibitors of human PKD1 kinase | AID 797 | inhibition, % (concentration not given with the values) | actives 0.056% (n = 200,000) | Q15139 | PKD1 kinase fluorescence polarization assay
L major viab: reduces viability of Leishmania major promastigotes. actives 9% (n = 200,000). inhibition, % at 10 µM. resazurin fluorescence viability;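 note: promastigotes grown with compound for 44 hours at 28 °C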
GSH fluor: compound fluoresces at 488/530 nm on GSH beads | fluorescence (KMESF) at 10 µM | AID 1776 | GSH beads flow cytometry, compound fluorescence 488/530 nm; active compounds read high | actives 0.25% (n = 190,000); in the data active = fluorescence above about 89;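 note: glutathione beads carrying GST-tagged Bcl family fusion proteins plus one bare bead set; values are compound well signal with DMSO vehicle wells as background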
ABCG2 inh: human ABCG2 inhibition, ABCB1 as counter-screen; actives 0.1% (n = 190,000); IgMXP3 cells, JC-1 efflux, flow cytometry; inhibition, % at 6.6 µM; Q9UNQ0;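 active = inhibition above 80%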;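 note: 0% = DMSO and 100% = nicardipine control wells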
Target sequence (Q9UNQ0 whole entry, looked up): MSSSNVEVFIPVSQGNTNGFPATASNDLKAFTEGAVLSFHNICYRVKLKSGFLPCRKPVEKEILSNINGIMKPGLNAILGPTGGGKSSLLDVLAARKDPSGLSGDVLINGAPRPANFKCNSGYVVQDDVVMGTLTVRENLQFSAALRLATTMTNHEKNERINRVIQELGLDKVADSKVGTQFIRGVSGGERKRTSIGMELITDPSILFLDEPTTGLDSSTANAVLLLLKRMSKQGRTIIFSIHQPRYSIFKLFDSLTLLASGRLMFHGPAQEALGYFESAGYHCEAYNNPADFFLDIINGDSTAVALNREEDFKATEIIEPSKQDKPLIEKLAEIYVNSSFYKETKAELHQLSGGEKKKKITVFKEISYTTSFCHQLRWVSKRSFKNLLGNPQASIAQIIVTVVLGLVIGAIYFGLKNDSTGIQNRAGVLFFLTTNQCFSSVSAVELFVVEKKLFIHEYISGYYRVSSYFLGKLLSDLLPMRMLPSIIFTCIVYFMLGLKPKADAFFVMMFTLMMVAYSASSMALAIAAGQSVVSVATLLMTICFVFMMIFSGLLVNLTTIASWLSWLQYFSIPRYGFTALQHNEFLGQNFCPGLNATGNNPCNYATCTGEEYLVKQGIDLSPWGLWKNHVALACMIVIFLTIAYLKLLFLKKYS
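Times: 10 min at 25 °C | Test system: Two drug-resistant human cell lines, ABCG2 and ABCB1 | Quantity: 3 million cells/mL final, two lines in 1:1 ratio | Signal: Flow cytometry, 530 nm JC-1 signal | Dosing: Compound at 6.6 µM | Controls: Nicardipine and DMSO wells | Reagent: JC-1 as fluorescent efflux pump substrate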
* = called active by the depositor; . = no result given. This is one part of a sample in which hits are shown more often than they occur. Cut-off read from the data, not from the text of the source, unless noted: active = inhibition above about 50%; inactive = the rest.

SMILES | Avidin bead fluor | ABCB1 block | PKD1 inh | L major viab | GSH fluor | ABCG2 inh
CCOc1ccc(NC(=O)Nc2cccn(Cc3ccccc3)c2=O)cc1 | 12 | -0.5 | 9.2 | 20.3 | 15 | -0.9
CCCCOc1ccc(C(O)(CCC)CCN2CCOCC2)cc1 (configuration not stated) | 6 | 0.6 | 7.2 | 2.7 | 23 | 5.4
Cn1c(SCC(=O)N/N=C/c2ccc([N+](=O)[O-])s2)nnc1-c1ccccc1 | 13 | -0.5 | 1.8 | 100.5* | 8 | 0.4
COc1cccc(OCc2nnc(SCC(=O)NCc3ccco3)n2CCc2ccccc2)c1 | 8 | 1.3 | -3.3 | 91.2* | 17 | 8.1
CN(C)S(=O)(=O)c1cccc(NC(=O)c2n[nH]c(=O)c3ccccc23)c1 | 12 | -0.3 | -6.4 | -1.1 | 15 | 8.8
COCC(=O)NC1CCN(C(=O)Nc2ccc(Br)cc2)CC1 | 14 | 0.3 | -12.8 | 0.6 | 21 | 1.8
Cc1cccc(OC(=O)Cn2c(C(F)(F)F)nc3ccccc32)c1 | 8 | 0.0 | -1.5 | -10.5 | 23 | 0.6
N#C/C(=N\Nc1ccc(Cl)cc1)C(=N)N1CCCCC1 | 30 | 0.2 | -11.7 | 72.7* | 14 | 4.3
Cc1ccc2nc(C)cc(C(=O)N3CCCC(CO)(Cc4ccccc4C)C3)c2c1 (configuration not stated) | 11 | 5.3 | -4.0 | 60.7* | 10 | 4.0
CCOc1nc(NC2CCCCC2)nc(NC(C)(C)C)n1 | 5 | 0.9 | -2.5 | 78.5* | 17 | 4.1
Cc1ccc(Cn2c(NS(=O)(=O)c3ccccc3)nc3ccccc32)cc1 | 40 | 1.6 | 13.8 | 11.4 | 12 | 2.8
C=CCn1c(N)cc(=O)nc1SCC(=O)Nc1ccc2ccccc2c1 | 7 | -0.2 | 4.6 | 4.4 | 17 | 0.0
CC(Oc1ccccc1)C(=O)OCC(=O)NC(=O)NCc1ccco1 (configuration not stated) | 6 | 1.0 | -6.3 | -5.3 | 267* | 1.2
CCCSc1nc(C)cc(C)c1C(N)=O | 27 | 0.8 | -7.3 | -3.0 | 14 | 3.9
CC(=O)/C(C#N)=C1\NC(=O)C(Cc2ccccc2C)S1 (configuration not stated) | 8 | . | . | . | . | .
Cc1ccc2nc(N=C(N)N)nc(C)c2c1 | 9 | -0.3 | 1.7 | 26.5 | 11 | -0.5
O=C(Cn1c(=O)oc2cc(S(=O)(=O)N3CCCC3)ccc21)N1CCc2ccccc2C1 | 10 | 0.7 | 0.7 | 99.6* | 20 | 1.9
Cc1ccc2nc(N3CCN(c4ccccc4F)CC3)c(C=O)c(=O)n2c1 | 7 | 0.1 | 6.0 | -8.5 | 16 | 0.8
Cc1ccc(S(=O)(=O)Nc2ccc3nc(N)sc3c2)cc1 | 49* | 0.7 | 13.9 | 10.9 | 27 | 1.6
COc1ccccc1/C=C/CN1CCN(Cc2ccc(F)cc2)C(CCO)C1 (configuration not stated) | 8 | 2.3 | -6.2 | 82.5* | 13 | 3.2
COc1ccc(C2SCCN2C(=S)Nc2ccc(F)cc2)cc1 (configuration not stated) | 12 | 0.3 | 0.3 | 21.7 | 18 | 0.7
COc1ccc(Br)cc1CN1CCCC(C(=O)N2CCCCCC2)C1 (configuration not stated) | 13 | 1.3 | 6.7 | 85.1* | 22 | -4.9
CC(C)Oc1ccc(CCc2n[nH]c(=S)n2-c2ccccc2)cc1 | 21 | -1.2 | -6.8 | -5.0 | 12 | -4.2
O=C(NN=C1CCCCCCCCCCC1)c1cccc(S(=O)(=O)N2CCOCC2)c1 | 2 | -0.1 | -6.0 | 2.1 | 5 | 1.4
CCC(C)(C)NC(=O)C(c1ccccc1F)N(Cc1ccco1)C(=O)c1csnn1 (configuration not stated) | 25 | 0.0 | -10.1 | 56.6* | 13 | 0.0
SMILES | Avidin bead fluor | ABCB1 block | PKD1 inh | L major viab | GSH fluor | ABCG2 inh
NNC(=O)c1ccc(COc2ccccc2)cc1 | 3 | -0.6 | 4.4 | -6.3 | 13 | 1.4
CCOc1cc(CNCCCN2CCOCC2)ccc1OCC(=O)NC(C)(C)C | 7 | 0.3 | 8.4 | 0.5 | 9 | 4.4
N#CC(c1cccc(C(F)(F)F)c1)(c1ncc(C(F)(F)F)cc1Cl)N1CCOCC1 (configuration not stated) | 8 | 0.3 | 6.9 | 96.1* | 12 | 0.6
CSCCC(NS(=O)(=O)c1ccc(Cl)cc1)C(=O)OCc1c(Cl)cccc1Cl (configuration not stated) | 12 | 0.2 | -9.8 | 99.3* | 4 | 4.8
CC(C)(C)c1ccc(C(=O)Nc2cccc([N+](=O)[O-])c2)cc1 | 4 | 11.2 | -10.9 | 4.0 | 12 | 116.1*
O=C(COc1cccc(Cl)c1)Nc1ccc2c(c1)CCC2 | 12 | -0.8 | -6.0 | 56.0* | 3 | 6.4
COc1ccccc1OCCN1C(=O)S/C(=C\c2ccco2)C1=O | 19 | 0.5 | 11.8 | 54.7* | 10 | 4.3
CCOc1ccc(S(=O)(=O)N(C(=O)c2ccco2)c2cc3sc(=O)oc3c3ccccc23)cc1 | 1 | -0.2 | -7.3 | 96.8* | 6 | -2.0
Cc1cc(C(C)(C)C)oc1C(=O)N(CC(=O)NC1CCCC1)Cc1ccc(F)cc1 | 15 | 2.4 | -14.7 | -0.2 | 17 | 5.7
N#Cc1cnc(NN)nc1 | 12 | 0.7 | 1.7 | -15.7 | 13 | 1.9
OC(COc1c(Br)cc(Br)cc1Br)CN1CCOCC1 (configuration not stated) | 6 | 0.4 | -17.5 | 79.1* | 34 | 2.8
CCCCCCSc1nsc(NC(=O)CC(C)C)n1 | 4 | -0.7 | 2.0 | 13.3 | 7 | -4.0
O=C(CCN1CCc2ccccc2C(c2ccccc2)C1)c1ccc2c(c1)OCCO2 (configuration not stated) | 3 | -0.2 | -0.5 | 100.5* | 31 | -1.7
CCc1ccc(C2=NN(CCC(=O)NCc3cccs3)C(=O)CC2)cc1 | 11 | 0.9 | -11.2 | -1.0 | 15 | 2.5
COc1ccc([N+](=O)[O-])cc1N(CC(=O)NCCC1=CCCCC1)S(C)(=O)=O | 6 | 0.3 | -9.5 | 70.9* | 5 | 9.0
COc1ccc(CNC(=S)N2CCN(Cc3ccccc3)CC2)cc1 | 9 | . | . | . | . | .
COc1ccc(NC(=O)c2cccnc2Nc2ccc(OC)cc2)cc1 | 23 | 0.5 | -3.2 | 76.0* | 23 | 15.6
COc1cc(/C=N/NC(=S)Nc2cccc(S(=O)(=O)N(C)C)c2)ccc1O | 6 | 0.1 | -2.6 | 66.7* | 8 | 2.0
Cc1ccc2nc(SCC(=O)Nc3cc([N+](=O)[O-])ccc3F)[nH]c2c1 | 10 | 0.8 | 0.6 | 11.7 | 19 | 14.4
CC1CN(Cc2cc(=O)[nH]c(C(C)C)n2)CC(C)O1 (configuration not stated) | 5 | 0.6 | 0.3 | -1.5 | 54 | 0.3
COc1ccc(S(=O)(=O)NCc2ccncc2)cc1OC | 9 | 0.3 | -8.1 | -8.4 | 9 | 1.1
COc1ccc(-c2nc(C#N)c(NCCc3ccccc3)o2)cc1OC | 16 | 0.7 | 11.9 | 20.8 | 15 | 2.6
CC1CCN(CC(=O)n2c3c(c4ccccc42)CCCC3)CC1 | 2 | . | -2.1 | 4.5 | 17 | .
O=C(c1ccc(Cl)c([N+](=O)[O-])c1)N(c1ccccn1)c1ccccn1 | 11 | 0.9 | -6.9 | 70.3* | 4 | -0.3
